Molecules are shown by their SMILES. pIC50: −log10 of the molar value. Activity calls are given as the source filed them. The rule behind the calls is not given here.

In series [1] the test system is PC-3. Briefly: Cell cycle arrest in human PC3 cells assessed as accumulation at G2/M phase at 3 uM measured after 48 hrs by RNase/propidium iodide staining based flow cytometry analysis (reference value: 22.84 %). The format is functional. A general note: In flow cytometry, cells or beads pass a laser one at a time.
Series [2] deals with PC-3. Put plainly: Effect on Pin1 expression in human PC3 cells at 0.1 to 10 uM measured after 72 hrs by Western blot analysis. The format is functional, cell-based. The method in brief:
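Western blot: PC-3 seeded 1.25 × 10^5/well, exposed to 0.1–10 μM for 72 h. Lysed in 2× SDS buffer and sonicated; 20–25 μg protein run on 12% SDS gel, transferred to PVDF, blocked in 5% BSA/TBST. Primary antibodies overnight, secondary 1 h; ECL detection, β-actin loading control.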
(Immunoblotting shows a protein as a band on a membrane.)

For series [3], the system named is PC-3. Briefly: Cell cycle arrest in human PC3 cells assessed as accumulation at G2/M phase at 10 uM measured after 48 hrs by RNase/propidium iodide staining based flow cytometry analysis (reference value: 22.84 %). The class given is functional.
Series [4] has as its system PC-3. Put plainly: Cell cycle arrest in human PC3 cells assessed as accumulation at G0/G1 phase at 10 uM measured after 48 hrs by RNase/propidium iodide staining based flow cytometry analysis (reference value: 35.13 %). The format is functional.
For series [5], the system named is PC-3. Put plainly: Cell cycle arrest in human PC3 cells assessed as accumulation at G0/G1 phase at 3 uM measured after 48 hrs by RNase/propidium iodide staining based flow cytometry analysis (reference value: 35.13 %). The class given is functional.
Series [6] concerns PC-3. Put plainly: Cell cycle arrest in human PC3 cells assessed as accumulation at S phase at 10 uM measured after 48 hrs by RNase/propidium iodide staining based flow cytometry analysis (reference value: 42.03 %). The class given is functional.
For series [7], the system named is PC-3. Put plainly: Anticlonogenic activity against human PC3 cells assessed as reduction in colony formation at 10 uM incubated for 72 hrs supplemented with fresh medium containing measured after 15 days by colony formation assay. The class given is functional, cell-based. The method in brief:
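Clonogenic assay: PC-3 seeded at 500 cells/well in six-well plates, allowed to adhere overnight, then treated. Medium and compound renewed every 72 h over 15 days. Colonies fixed with 3.7% formaldehyde for 20 min, stained with 0.4% crystal violet and counted. Three experiments, each in quadruplicate, expressed as fold change versus control.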

For series [8], the system named is PC-3. Put plainly: Cell cycle arrest in human PC3 cells assessed as accumulation at S phase at 3 uM measured after 48 hrs by RNase/propidium iodide staining based flow cytometry analysis (reference value: 42.03 %). The format is functional.
Series [9] concerns PC-3. Briefly: Induction of apoptosis in human PC3 cells assessed as nuclear condensation at 3 to 10 uM after 72 hrs by Hoechst 33342 staining based fluorescence microscopy. The class given is functional, cell-based. In short, it runs like this: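 PC-3 cells treated 72 h with 3 or 10 μM, stained with Hoechst 33342 for 15 min at room temperature in the dark, washed with PBS, and nuclei examined by fluorescence microscopy for condensation.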

Series [10] has as its system PC-3. Briefly: Induction of apoptosis in human PC3 cells assessed as loss of cell morphology at 3 to 10 uM after 72 hrs by phase contrast microscopy. The class given is functional, cell-based. In short, it runs like this: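 PC-3 cells in exponential growth exposed to 3 or 10 μM for 72 h, washed gently with PBS, and apoptotic morphology recorded by phase-contrast microscopy.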

Series [11] deals with PC-3. Put plainly: Anticancer activity against human PC3 cells assessed as reduction in cell viability measured after 72 hrs by MTT assay. The class given is functional, cell-based. The following applies: PC-3, 72 h. A general note: Tetrazolium dyes change colour on reduction, which living cells bring about.
In series [12] the test system is A-431. Briefly: Anticancer activity against human A431 cells assessed as reduction in cell viability measured after 72 hrs by MTT assay. The class given is functional, cell-based. The following applies: A-431, 72 h.
In series [13] the test system is MDA-MB-231. Briefly: Anticancer activity against human MDA-MB-231 cells assessed as reduction in cell viability measured after 72 hrs by MTT assay. The settings on record: MDA-MB-231, 72 h. The class given is functional, cell-based.
Series [14] has as its system MDA-MB-231. Put plainly: Anticancer activity against human MDA-MB-231 cells assessed as cell viability measured after 72 hrs by MTT assay (reference value: 100 +/- 20.0 %). Set-up: concentration or dose not given beside the values. The class given is functional.
For series [15], the system named is PC-3. Briefly: Anticancer activity against human PC3 cells assessed as cell viability measured after 72 hrs by MTT assay (reference value: 100 +/- 18.8 %). The format is functional. On the set-up: concentration or dose not given beside the values.
Series [16] deals with LNCaP. Briefly: Anticancer activity against human LNCAP cells assessed as cell viability measured after 72 hrs by MTT assay (reference value: 100 +/- 5.0 %). The class given is functional. Set-up: concentration or dose not given beside the values.
Series [17] relates to HepG2. Briefly: Anticancer activity against human HepG2 cells assessed as reduction in cell viability measured after 72 hrs by MTT assay. The class given is functional, cell-based. The settings on record: HepG2, 72 h.
The subject of series [18] is A549. Put plainly: Anticancer activity against human A549 cells assessed as cell viability measured after 72 hrs by MTT assay (reference value: 100 +/- 9.6 %). Set-up: concentration or dose not given beside the values. The format is functional.
Series [19] has as its system HepG2. Briefly: Anticancer activity against human HepG2 cells assessed as cell viability measured after 72 hrs by MTT assay (reference value: 100 +/- 6.5 %). The format is functional. On the set-up: concentration or dose not given beside the values.
Series [20] relates to HeLa. Put plainly: Anticancer activity against human HeLa cells assessed as cell viability measured after 72 hrs by MTT assay (reference value: 100 +/- 11.5 %). The format is functional. Set-up: concentration or dose not given beside the values.
In series [21] the test system is A-431. Put plainly: Anticancer activity against human A431 cells assessed as cell viability measured after 72 hrs by MTT assay (reference value: 100 +/- 11.7 %). The class given is functional. On the set-up: concentration or dose not given beside the values.
Series [22] is described as follows: Elimination half-life in Sprague-Dawley rat at 10 mg/kg administered as iv bolus dose by EC-HPLC analysis. The class given is ADME, organism-based. The following applies: in vivo, read-out: beta t1/2.
Series [23] is described as follows: Solubility of compound in water. The format is physicochemical. The following applies: buffer.

`C[C@@H]1CC[C@H]2[C@@H](C)C(=O)O[C@@H]3O[C@@]4(C)CC[C@@H]1[C@]32OO4` [ARTEMISININ]: the Activity in series [1] is reported as 22.1%; in series [3], 16.07%; in series [4], 35.55%; in series [5] it was 33.48%; in [6], 48.38%; in series [8], 44.42%. Besides, the outcome in series [2] was inactive. For the same compound, the outcome in [7], in [9] and in series [10] was Active.

Usually pIC50 stands for the IC50 on a negative log10 scale, so that one unit is a factor of ten. With `CCCCCCS[C@H]1O[C@@H]2O[C@@]3(C)CC[C@H]4[C@H](C)CC[C@@H]([C@H]1C)[C@@]24OO3`, the pIC50 in series [11] was 5.24; in series [12] it was 5.40; in series [13], 5.40; in series [17] it was 4.97. The Activity is reported as 39% in [14]; 39% in series [15]; 46% in [16]; 55% in [18]; 41% in [19]; 49% in series [20]. In series [21], the Activity is given as 45%.

As to `C[C@H]1[C@@H](O)O[C@@H]2O[C@@]3(C)CC[C@H]4[C@H](C)CC[C@@H]1[C@@]24OO3` [ARTENIMOL], the half-life in series [22] was less than 60 min. In addition, the solubility entry in [23] is “Soluble”.
